Screening data as filed in PubChem.
Bcl-XL Bim block = human Bim-Bcl-XL interaction inhibition; AID 1007; inhibition, % at 10 µM; Q07817; 190,000 compounds, 0.04% hits; Bim peptide-Bcl-XL binding, bead flow cytometry, fluorescence
Bfl-1 Bim block = disrupts Bim binding to human Bfl-1. Q16548. Bead-based flow cytometry, Bim-Bfl-1 binding inhibition. inhibition, % at 10 µM. 190,000 compounds, 0.12% hits;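 also: 0% = wells without compound plus tracer and 100% = blocker peptide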
Bim-Bcl-B = disrupts Bim peptide binding to human Bcl-B | Q9HD36 | bead-based flow cytometry | inhibition, % at 10 µM | 190,000 compounds, 0.073% hits;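 also: 0% = tracer peptide without compound and 100% = reference inhibitor peptide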
Bim-Bcl-2 = disrupts Bim peptide binding to human Bcl-2. Bead-based flow cytometry, Bim peptide-Bcl-2 binding. P10415. inhibition, % at 10 µM. AID 950. 190,000 compounds, 0.06% hits; in the data active = inhibition above about 40%;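 also: 0% = no compound wells with probe peptide and 100% = reference peptide inhibitor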
Target sequence (P10415 whole entry, looked up): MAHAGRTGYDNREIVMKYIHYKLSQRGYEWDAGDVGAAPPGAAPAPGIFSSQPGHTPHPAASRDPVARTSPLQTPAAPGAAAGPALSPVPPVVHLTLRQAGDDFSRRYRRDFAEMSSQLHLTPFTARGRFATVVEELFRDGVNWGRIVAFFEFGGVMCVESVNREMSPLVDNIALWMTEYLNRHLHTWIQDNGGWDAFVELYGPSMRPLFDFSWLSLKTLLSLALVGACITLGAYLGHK
Bim-Bcl-W = inhibitors of Bim-Bcl-W interaction, human. Q92843. bead-based flow cytometry, Bim peptide-Bcl-W binding. inhibition, % at 10 µM. 190,000 compounds, 0.02% hits;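 also: 0% = bound tracer without compound and 100% = peptide blocker; higher means less fluorescent Bim peptide bound to Bcl-W beads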
Target sequence (Q92843 whole entry, looked up): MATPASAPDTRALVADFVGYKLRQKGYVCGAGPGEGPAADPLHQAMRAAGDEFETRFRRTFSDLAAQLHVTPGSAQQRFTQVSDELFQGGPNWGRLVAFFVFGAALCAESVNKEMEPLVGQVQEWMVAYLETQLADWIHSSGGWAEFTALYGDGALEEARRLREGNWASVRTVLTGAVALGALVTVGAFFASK
Rad51 HR inh = blocks human Rad51 in homologous recombination | hRad51 DNA strand exchange, fluorescence dequenching | 200,000 compounds, 0.085% hits | Q06609 | inhibition, % at 10 µM;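 active = inhibition above 40% at the single screening dose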;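 also: 0% = DMSO control wells and 100% = blanks with heterologous ssDNA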
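Material: hRad51 filaments on single-stranded DNA; Reagent: Donor/quencher-labelled 47-bp dsDNA substrate; Compound: 10 µM final, single point; Schedule: 37 °C 15-min filament assembly, 30-min compound preincubation, 15-min exchange; Technique: FRET fluorescence, excitation 485 nm, emission 520 nm; Benchmarks: control wells and blank wells on each plate.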
Bim-BclXL dose = confirmation of regulators of human Bim-Bcl-XL interaction. shares compounds with Bfl-1 Bim block. bead-based flow cytometry, Bim-Bcl-XL binding. inhibition of binding at 100 µM. 40 tested, under 10 active. AID 2084; call rule not given here
Numbers without * were called inactive; / = no result shown. Only some compounds are listed: those with a hit (about 0.23% of all), similar ones and a draw of the others. Rule as the data show it, unless noted: active = inhibition above about 40%.

SMILES	Bcl-XL Bim block	Bfl-1 Bim block	Bim-Bcl-B	Bim-Bcl-2	Bim-Bcl-W	Rad51 HR inh	others
CCNc1nc2cccnc2s1	/	/	/	/	/	-5
CCOc1ccccc1CNc1ccc(O)cc1	4	44*	-15	11	23	4	Bim-BclXL dose=0.043
O=C(Nc1ccc2c(c1)OCCO2)c1cccc(S(=O)(=O)N2CCCCC2)c1	-3	-7	-5	-7	5	122*
CCNC(=O)N1c2ccc(OCC)cc2C(C)=CC1(C)C	33	40*	20	24	18	4
Cc1onc(-c2c(Cl)cccc2Cl)c1C(=O)c1ccccc1	/	/	/	/	/	10
CCN(CC(=O)NCCc1ccc(Cl)cc1)Cc1nc2ccccc2c(=O)[nH]1	2	-3	-3	-2	-2	5
Nc1ccc2oc(-c3ccccc3Cl)cc(=O)c2c1O	-4	-1	-4	2	0	-4
CC1=C(CC[C@@H](C)CO)OC2CC3C4CCC5CC(O)CCC5(C)C4CC(=O)C3(C)C12 (stereo partly specified)	/	/	/	/	/	6
Cc1cc([N+](=O)[O-])c(C)cc1-c1ccc(/C=N/NC(=O)c2cccnc2)o1	1	11	7	3	-4	-6
O=C(NC1CCCC1)C1CCC(=O)N1C1CCCCC1 (stereo unspecified)	3	-3	2	-1	0	45*
Cc1c(C(=O)Oc2ccc(-c3cnc4ccccc4n3)cc2)cccc1[N+](=O)[O-]	0	40*	-11	10	12	1
Cc1onc(-c2c(Cl)cccc2Cl)c1C(=O)Nn1cnnc1	-7	-15	-10	-4	-5	44*
O=C(Cn1cc2c(n1)CCCCC2)Nc1c(F)cc(F)cc1Br	/	/	/	/	/	-7
COc1cc(N=C2SSNC2Cl)c(OC)cc1Cl (stereo unspecified)	/	/	/	/	/	/	Bim-BclXL dose=10
CCOC(=O)CSC1=NC(=O)/C(=C\c2ccc(Cl)cc2)S1	-2	46*	0	-1	1	-47
COc1ccc(C2=NN(C3=NN=C(N)Cc4ncnn43)C(O)(C(F)(F)F)C2)cc1 (stereo unspecified)	-2	-9	-3	-2	0	56*
COc1ccc(S(=O)(=O)N2CCCCC2)cc1NS(=O)(=O)c1cc(Cl)ccc1Cl	0	0	1	0	1	/
O=C1CCc2cc(S(=O)(=O)NC(C(=O)N3CCN(c4ccccn4)CC3)c3ccccc3)ccc2N1 (stereo unspecified)	-1	-3	0	-3	-1	41*
C(=N\Nc1nc2ccccc2s1)/c1cccs1	12	20	17	17	13	-3
Cc1[nH]c(=O)[nH]c(=O)c1/C=N/NC(=O)[C@@H](N)CC(C)C	/	/	/	/	/	-11
O=C1CCc2cc(S(=O)(=O)NC(C(=O)NCc3cccnc3)c3ccccc3)ccc2N1 (stereo unspecified)	-3	-13	-3	-3	1	-3
CC(=O)c1ccc(NC(=S)NCCc2cccc(Cl)c2)cc1	-4	-3	-10	-4	-4	-7
Nc1ccc(N2CCN(c3ccc(F)cc3)CC2)cc1	0	9	-2	5	4	-9
COCCn1c(=NC(=O)CSC(C)=O)sc2cc(OC)ccc21	-11	-10	-13	-10	-5	6
Cc1cc2nn(-c3cccc4ccccc34)nc2cc1N	4	48*	-1	15	13	2	Bim-BclXL dose=1.9
SMILES	Bcl-XL Bim block	Bfl-1 Bim block	Bim-Bcl-B	Bim-Bcl-2	Bim-Bcl-W	Rad51 HR inh	others
CCN1/C(=C/c2ccc3cc(C)ccc3[n+]2C)Sc2ccc3sccc3c21	34	46*	4	54*	22	31
COc1ccccc1OCCNC(=O)C1CCCCC1	-1	4	1	-2	-1	4
COc1ccc2cc3c(N)c(C(=O)NCc4ccco4)sc3nc2c1	0	4	-2	1	-1	-4
COc1cc(CNc2ccc3[nH]c(=O)[nH]c3c2)cc(Br)c1OCC(=O)NC(C)(C)C	2	9	-8	-3	21	-9	Bim-BclXL dose=2.9
Cc1ccc(S(=O)(=O)c2ccccc2)cc1S	-2	14	-21	-2	0	2
Cc1ccc(S(=O)(=O)N2CCCCC2)cc1NC(=O)C1CCCO1 (stereo unspecified)	-1	0	0	-3	-1	17
